The source made the active and inactive calls. The calls are words filed in the database; no cut-off is given here.
Experiments:
MV4-11 [1] = assay: Induction of apoptosis in human MV4-11 cells assessed as early apoptotic cells at 1 uM incubated for 15 mins by Annexin-V/FITC staining based FACS analysis (reference value: 0.70%); format: functional; details: 0.25 h
Procedure, shortened: (§1)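 MV4-11 cells were dosed, then washed twice in cold PBS and resuspended in binding buffer at 1×10^6 cells/mL. Cells were stained with FITC-annexin V and propidium iodide for 15 min in the dark, diluted with binding buffer and analysed by flow cytometry within 1 h. Quadrants: LL viable, LR early apoptotic, UR late apoptotic. Duplicate experiments averaged; DMSO control.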

MV4-11 [2] = assay: Induction of apoptosis in human MV4-11 cells assessed as late apoptotic cells at 0.25 uM incubated for 15 mins by Annexin-V/FITC staining based FACS analysis (reference value: 4.17%); format: functional; procedure, shortened: as §1
MV4-11 [3] = assay: Induction of apoptosis in human MV4-11 cells assessed as viable cells at 0.25 uM incubated for 15 mins by Annexin-V/FITC staining based FACS analysis (reference value: 35.53%); format: functional; details: MV4-11, 0.25 h, read-out: Activity; procedure, shortened: as §1
MV4-11 [4] = assay: Induction of apoptosis in human MV4-11 cells assessed as early apoptotic cells at 2 uM incubated for 15 mins by Annexin-V/FITC staining based FACS analysis (reference value: 0.70%); format: functional; details: 0.25 h; procedure, shortened: as §1
[5] = Half life in human whole blood incubated for 1 hr; format: ADME, tissue-based
Procedure, shortened: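 Compound was incubated in mouse plasma or in pooled human whole blood. […] Triplicate studies, averaged.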

[6] = Stability in mouse plasma assessed as compound remaining measured after 30 mins; format: ADME, cell-free; details: read-out: Stability
MV4-11 [7] = assay: Induction of ROS generation in human MV4-11 cells at 10 uM measured over 4 hrs by DCFDA staning based spectrophotometric analysis; format: functional, cell-based
Procedure, shortened: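 MV4-11 cells were washed once in PBS and loaded with DCFDA (33 μM) for 30 min at 37 °C in the dark. Cells were then washed, resuspended in supplemental buffer and dosed with compound. Fluorescence (Ex/Em 485/535) was followed for up to 4 h against a DMSO control.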

[8] = Kinetic solubility in pH 7.4 PBS buffer assessed as saturation concentration by HPLC analysis; format: physicochemical
Ramos = assay: Anti-proliferative activity against human Ramos cells assessed as cell viability measured after 72 hrs by Cell-Titer assay; format: functional, cell-based
Procedure, shortened: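 Cells were plated in 96-well plates and received compound or vehicle (0.5% DMSO) 24 h later. CellTiter-Blue was added at 72 h and fluorescence read at 560/590 nm. IC50 derived by non-linear regression.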

MV4-11 [9] = assay: Induction of apoptosis in human MV4-11 cells assessed as viable cells at 0.50 uM incubated for 15 mins by Annexin-V/FITC staining based FACS analysis (reference value: 35.53%); format: functional; details: MV4-11, 0.25 h, read-out: Activity; procedure, shortened: as §1
[10] = Cmax in Balb/c mouse at 50 mg/kg, ip by LC-MS/MS analysis; format: ADME, organism-based; design: route intraperitoneal, dose 50 mg/kg; details: in vivo
Procedure, shortened: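 Male BALB/c mice received a single intraperitoneal dose from a 50 mg/mL solution in 5% DMSO, 30% PEG400, 1% Tween80 and 64% saline. Blood was collected at several time points and the compound quantified by triple-quadrupole LC-MS/MS.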

[11] = biological target: T1, Protein deacetylase HDAC6 (Homo sapiens, UniProt Q9UBN7); assay: Inhibition of full length human HDAC6 preincubated for 3 hrs
T1 sequence (Q9UBN7 whole entry): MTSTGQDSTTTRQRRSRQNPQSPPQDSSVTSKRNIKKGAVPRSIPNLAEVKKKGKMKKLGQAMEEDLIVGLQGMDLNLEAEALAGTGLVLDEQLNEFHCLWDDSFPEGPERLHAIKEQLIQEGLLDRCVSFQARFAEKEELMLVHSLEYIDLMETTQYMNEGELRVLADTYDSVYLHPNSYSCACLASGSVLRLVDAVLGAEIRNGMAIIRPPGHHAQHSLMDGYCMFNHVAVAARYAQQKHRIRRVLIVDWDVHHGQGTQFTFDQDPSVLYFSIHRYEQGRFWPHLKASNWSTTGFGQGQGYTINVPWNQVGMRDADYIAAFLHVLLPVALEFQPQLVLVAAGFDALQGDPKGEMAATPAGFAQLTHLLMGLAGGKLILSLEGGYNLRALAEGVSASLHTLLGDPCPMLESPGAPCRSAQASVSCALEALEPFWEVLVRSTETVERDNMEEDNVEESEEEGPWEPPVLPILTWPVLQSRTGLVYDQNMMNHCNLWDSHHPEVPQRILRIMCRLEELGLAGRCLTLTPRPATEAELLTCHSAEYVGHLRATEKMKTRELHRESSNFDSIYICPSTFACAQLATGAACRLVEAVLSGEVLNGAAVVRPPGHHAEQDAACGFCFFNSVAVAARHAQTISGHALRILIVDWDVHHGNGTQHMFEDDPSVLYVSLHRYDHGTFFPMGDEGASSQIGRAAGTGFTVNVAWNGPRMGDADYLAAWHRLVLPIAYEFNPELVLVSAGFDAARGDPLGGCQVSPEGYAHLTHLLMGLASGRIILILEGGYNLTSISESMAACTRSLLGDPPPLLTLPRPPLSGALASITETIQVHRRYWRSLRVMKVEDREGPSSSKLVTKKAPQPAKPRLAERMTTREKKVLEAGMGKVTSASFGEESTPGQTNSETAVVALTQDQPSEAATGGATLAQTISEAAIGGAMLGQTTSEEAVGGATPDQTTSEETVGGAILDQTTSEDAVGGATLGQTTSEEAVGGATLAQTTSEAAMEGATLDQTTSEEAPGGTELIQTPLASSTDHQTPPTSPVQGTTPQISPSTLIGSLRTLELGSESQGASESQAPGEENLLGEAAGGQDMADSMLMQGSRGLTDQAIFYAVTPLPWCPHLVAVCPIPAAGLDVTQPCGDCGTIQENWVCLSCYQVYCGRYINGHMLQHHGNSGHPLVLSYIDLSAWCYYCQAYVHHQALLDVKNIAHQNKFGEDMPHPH

MV4-11 [12] = assay: Induction of apoptosis in human MV4-11 cells assessed as early apoptotic cells at 0.25 uM incubated for 15 mins by Annexin-V/FITC staining based FACS analysis (reference value: 0.70%); format: functional; procedure, shortened: as §1
[13] = Stability in human whole blood assessed as compound remaining measured after 60 mins; format: ADME, tissue-based; details: read-out: Stability
MV4-11 [14] = assay: Induction of apoptosis in human MV4-11 cells assessed as viable cells at 0.50 uM incubated for 15 mins by Annexin-V/FITC staining based FACS analysis (reference value: 84.58%); format: functional; details: MV4-11, 0.25 h, read-out: Activity; procedure, shortened: as §1
MV4-11 [15] = assay: Induction of apoptosis in human MV4-11 cells assessed as viable cells at 4 uM incubated for 15 mins by Annexin-V/FITC staining based FACS analysis (reference value: 84.58%); format: functional; details: MV4-11, 0.25 h, read-out: Activity; procedure, shortened: as §1
MV4-11 [16] = assay: Induction of apoptosis in human MV4-11 cells assessed as late apoptotic cells at 2 uM incubated for 15 mins by Annexin-V/FITC staining based FACS analysis (reference value: 4.36%); format: functional; details: 0.25 h; procedure, shortened: as §1
MV4-11 [17] = assay: Induction of apoptosis in human MV4-11 cells assessed as early apoptotic cells at 1 uM incubated for 15 mins by Annexin-V/FITC staining based FACS analysis (reference value: 7.28%); format: functional; details: 0.25 h; procedure, shortened: as §1

| t1/2 [5] [h] | remaining at 0.5 h [6] [%] | Kinetic_solubility [8] [µM] | IC50 (Ramos) [nM] | Cmax [10] [ng/mL] | IC50 [11] [nM] | remaining at 1 h [13] [%] | SMILES | Activity (MV4-11 [1]) [%] | Activity (MV4-11 [2]) [%] | viability at 0.25 µM (MV4-11 [3]) [%] | Activity (MV4-11 [4]) [%] | Activity (MV4-11 [7]) | viability at 0.5 µM (MV4-11 [9]) [%] | Activity (MV4-11 [12]) [%] | viability at 0.5 µM (MV4-11 [14]) [%] | viability at 4 µM (MV4-11 [15]) [%] | Activity (MV4-11 [16]) [%] | Activity (MV4-11 [17]) [%] |
| --- | --- | --- | --- | --- | --- | --- | --- | --- | --- | --- | --- | --- | --- | --- | --- | --- | --- | --- |
| 1.8 | 79.8 | 161.5 | 300 | 95.1 | 2 | 68.9 | O=C(NO)c1ccc(CN(Cc2cccnc2)S(=O)(=O)c2cc(F)c(F)c(F)c2F)cc1 | 1.84 | 3.29 | 33.1 | 2.45 | Active | 28.4 | 0.94 | – | – | – | – |
| – | – | – | – | – | – | – | O=C(CCCCCCNC(=O)c1cnc(N(c2ccccc2)c2ccccc2Cl)nc1)NO [CITARINOSTAT] | – | – | – | – | – | – | – | 81.4 | 40.9 | 13.33 | 16.25 |
